Apaf1 inhib = inhibitors of human Apaf-1 apoptosome. 330,000 compounds, 0.71% hits. AID 489030. reconstituted apoptosome caspase-3 activity, DEVD-Rh110 fluorescence. inhibition, % at 20 µM; active = inhibition of at least 40% at 20 µM;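 note: plate controls were DMSO wells for no effect and DEVD-CHO caspase inhibitor wells for full effect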
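System – cell-free apoptosome with Apaf-1, procaspase-3 and caspase-9 · Buffer or medium – pH 7.5 Hepes buffer with CHAPS, BSA, DTT · Also added – cytochrome c with DEVD-Rh110 · Times – 30 min compound preincubation, 50 min activation, room temperature · Technique – Rh110 fluorescence intensity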
MEKK2mut PB1 HTS = signal of MEK5 binding to mutant human MEKK2 PB1 domain. bead flow cytometry, Alexa488-MEK5 binding to MEKK2 mutant. percent response, % at 10 µM. 290,000 compounds, 0.35% hits. AID 1530; in the data active = percent response above about 24%, passing the limit was not always enough
PREPL inhibitor = inhibits the human prolyl oligopeptidase-like enzyme | Q4J6C6 | recombinant PREPL, fluorescence polarization activity-based probe | inhibition, % at 5.96 µM | 320,000 compounds, 0.68% hits | AID 2751; in the data active = inhibition above about 43%;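 note: 0% = enzyme with DMSO and 100% = wells lacking enzyme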
MEKK2 WT-MEK5 = raises or lowers MEK5 binding to wildtype human MEKK2 PB1 domain. binding response (% of control), % at 10 µM. Q9Y2U5. bead flow cytometry, Alexa488-MEK5 binding to MEKK2 WT; actives lie on both sides. 290,000 compounds, 1.1% hits; in the data active = binding response below about 67% or above about 130%
MEKK3 PB1 HTS = modulators (inhibitors or enhancers) of MEK5 binding to human MEKK3 PB1 domain. binding response (% of control), % at 10 µM. AID 1529. 290,000 compounds, 1.4% hits. bead-based flow cytometry, Alexa488-MEK5 binding to MEKK3; actives lie on both sides; 0 = blocked by unlabeled MEK5, 100 = vehicle;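 active = binding response more than 3 SD above or below the average of its plate-row segment, actives on both sides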;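 note: Alexa488 bead fluorescence after subtracting the streptavidin-only scavenger bead signal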
UBC13 polyUb = inhibitors of human UBC13 polyubiquitin chain formation | inhibition, % at 20 µM | AID 485273 | P61088 | 330,000 compounds, 0.47% hits | TR-FRET; in the data active = inhibition above about 45%, passing the limit was not always enough
MEKK2wt confirm = raises or lowers MEK5 binding to wildtype human MEKK2, retest. bead flow cytometry, Alexa488-MEK5 binding to MEKK2 WT; actives lie on both sides. 5,900 compounds, 2.4% hits. binding response (% of control), % at 10 µM. shares compounds with MEKK3 PB1 HTS; in the data active = binding response below about 16% or above about 210%; inactive = in between
MEKK2mut-MEK5 = signal of MEK5 binding to mutant human MEKK2, retest | shares compounds with MEKK3 PB1 HTS | bead flow cytometry, Alexa488-MEK5 binding to MEKK2 mutant | percent response, % at 10 µM | 5,900 compounds, 2% hits | AID 1893; in the data active = percent response mostly above about 71%, no sharp cut-off; inactive = mostly below about 38%;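 note: higher means compound restores mutant binding toward wildtype level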
MEKK3-MEK5 inh = MEKK3-MEK5 PB1 inhibition, single concentration confirmation. shares compounds with MEKK3 PB1 HTS. bead flow cytometry, Alexa488-MEK5 binding to MEKK3; stronger effect = lower value. binding response (% of control), % at 10 µM. 5,900 compounds, 1.8% hits. AID 1894;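 active = binding response below 72% of control, or above a set upper limit, though filed actives all read lower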;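 note: 100% = DMSO only wells and 0% = binding blocked by excess unlabeled MEK5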
* = called active by the depositor; [ ] = another dose, or the depositor's remark. A selection: hits, their analogues and other compounds. The true share with any hit is near 3.1%.

For C=CCN=C(C)C1=C(O)C(C)OC1=O (centres undefined) the results were Apaf1 inhib 4, MEKK2mut PB1 HTS 1, PREPL inhibitor 10, MEKK2 WT-MEK5 103, MEKK3 PB1 HTS 134*, UBC13 polyUb -9, MEKK2wt confirm 103, MEKK2mut-MEK5 3 and MEKK3-MEK5 inh 105.
For COc1ccccc1C(=O)NC(=O)COC(=O)c1cc[n+]([O-])cc1 the results were Apaf1 inhib -3, PREPL inhibitor 5 and UBC13 polyUb -10.
Cc1cc(C)n2nc(SCC(=O)NCc3ccco3)nc2n1 was read as Apaf1 inhib -1, MEKK2mut PB1 HTS -7, PREPL inhibitor 1, MEKK2 WT-MEK5 87, MEKK3 PB1 HTS 77*[inhibitor], UBC13 polyUb 5, MEKK2wt confirm 104, MEKK2mut-MEK5 3 and MEKK3-MEK5 inh 101.
CC(C)N1CCN(Cc2coc3ccccc3c2=O)CC1CCO (centres undefined) was read as Apaf1 inhib -7, MEKK2mut PB1 HTS 0, PREPL inhibitor 7, MEKK2 WT-MEK5 120, MEKK3 PB1 HTS 131*, UBC13 polyUb -3, MEKK2wt confirm 76, MEKK2mut-MEK5 -22 and MEKK3-MEK5 inh 64*.
For Cc1ccccc1CN1CCN(CC2CC2)CC1CCO (centres undefined) the results were Apaf1 inhib 0, MEKK2mut PB1 HTS 4, PREPL inhibitor 0, MEKK2 WT-MEK5 109, MEKK3 PB1 HTS 102 and UBC13 polyUb 1.
For N#CC1=C(N)OC2=C(C(=O)CCC2)[C@]12C(=O)N(CC(N)=O)c1ccccc12 the results were Apaf1 inhib -4, MEKK2mut PB1 HTS -21, PREPL inhibitor -6, MEKK2 WT-MEK5 -1.0*[inhibitor], MEKK3 PB1 HTS 0.0*[inhibitor], UBC13 polyUb 7, MEKK2wt confirm 104, MEKK2mut-MEK5 1 and MEKK3-MEK5 inh 97.
Screening COc1ccc(NC(C)=O)cc1NC(=O)C1CCCN1C(=O)c1cccs1 (centres undefined) returned Apaf1 inhib 5 and UBC13 polyUb 0.
CCn1c(SCC(=O)Nc2nccc(C)n2)nc2ccccc21 was read as Apaf1 inhib -3, MEKK2mut PB1 HTS 2, PREPL inhibitor 1, MEKK2 WT-MEK5 101, MEKK3 PB1 HTS 98 and UBC13 polyUb -5.
`COc1cc(NS(=O)(=O)c2ccc(NC(=S)NC(=O)C(C)(C)C)cc2)nc(OC)n1` gave Apaf1 inhib -2, MEKK2mut PB1 HTS -23, PREPL inhibitor 1, MEKK2 WT-MEK5 51, MEKK3 PB1 HTS 38*[inhibitor], UBC13 polyUb 0, MEKK2wt confirm 98, MEKK2mut-MEK5 0 and MEKK3-MEK5 inh 105.
c1ccc(-n2nnnc2Oc2cccc3cccnc23)cc1 was read as Apaf1 inhib 8, MEKK2mut PB1 HTS -25, PREPL inhibitor -5, MEKK2 WT-MEK5 -8.0*[inhibitor], MEKK3 PB1 HTS 0.0*[inhibitor], UBC13 polyUb -4, MEKK2wt confirm 97, MEKK2mut-MEK5 -5 and MEKK3-MEK5 inh 103.
For O=C(Nc1ccc2nc3n(c(=O)c2c1)CCCC3)c1cccc([N+](=O)[O-])c1 the results were Apaf1 inhib 3, MEKK2mut PB1 HTS 2, PREPL inhibitor 1, MEKK2 WT-MEK5 112, MEKK3 PB1 HTS 139*, UBC13 polyUb 10, MEKK2wt confirm 101, MEKK2mut-MEK5 -5 and MEKK3-MEK5 inh 99.
`C#CCOCCOCCOCCNc1nc(N2CCN(C(=O)Cn3cc(CCCCN)nn3)CC2)nc(N2CCN(C(=O)[C@H]([C@@H](C)CC)n3cc(CCCCN)nn3)CC2)n1` gave Apaf1 inhib 23, PREPL inhibitor 6 and UBC13 polyUb 39.

Screening results: PubChem, several laboratories
